Experimental data reported in ChEMBL document CHEMBL2401723, “Optimization of the electrophile of chloronitrobenzamide leads active against Trypanosoma brucei” (Bioorg Med Chem Lett, 2013).
In brackets after ≈: the same amount, converted by molar mass.

Legend:
HepG2 = assay: Cytotoxicity against human HepG2 cells assessed as growth inhibition after 72 hrs by Cell-Titer Glo assay; type: cell-based; settings: HepG2, 72 h
How it was run: (§1)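 Human cell lines (Raji Burkitt's lymphoma, BJ immortalized foreskin fibroblast, HEK293 embryonic kidney, HepG2) exposed 72 h to a 10-point threefold dilution series by pin transfer, lowest final 0.5 nM, final DMSO 0.2%; proliferation run in triplicate, EC50 derived.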

Raji = assay: Cytotoxicity against human Raji cells assessed as growth inhibition after 72 hrs by Cell-Titer Glo assay; type: cell-based; how it was run: as §1
[1] = Kinetic solubility in PBS buffer at pH 7.4 after 18 hrs by UV-spectroscopic analysis; type: physicochemical; settings: for solubility kinetic at 18 h: PBS buffer, pH 7.4, read-out: Kinetic_solubility
HEK293 = assay: Cytotoxicity against HEK293 cells assessed as growth inhibition after 72 hrs by Cell-Titer Glo assay; type: cell-based; settings: Homo sapiens, HEK293, 72 h; how it was run: as §1
[2] = system: Trypanosoma brucei brucei; assay: Antitrypanosomal activity against Trypanosoma brucei brucei assessed as parasite growth inhibition after 48 hrs by Cell-Titer Glo assay; type: functional, organism-based
[3] = Permeability of the compound by PAMPA; type: ADME; settings: for Papp: read-out: permeability
How it was run: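 Passive permeability by parallel artificial membrane assay (pION implementation), measured against PBS pH 7.4 sink buffer.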

BJ = assay: Cytotoxicity against human BJ cells assessed as growth inhibition after 72 hrs by Cell-Titer Glo assay; type: cell-based; how it was run: as §1
[4] = system: Trypanosoma brucei rhodesiense; assay: Antitrypanosomal activity against wild type Trypanosoma brucei rhodesiense STIB900 assessed as parasite growth inhibition after 48 hrs by Cell-Titer Glo assay; type: functional, organism-based; settings: STIB900, 48 h
How it was run: (§2)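 Parasites exposed to a 10-point threefold dilution series added by pin transfer, lowest final concentration 0.5 nM, final DMSO 0.2%; EC50 from the series, mean of two experiments.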

[5] = system: Trypanosoma brucei gambiense; assay: Antitrypanosomal activity against Trypanosoma brucei gambiense STIB930 assessed as parasite growth inhibition after 48 hrs by Cell-Titer Glo assay; type: functional, organism-based; settings: STIB930, 48 h; how it was run: as §2
[6] = Half life in human liver microsomes; type: ADME, Microsome
[7] = Half life in mouse liver microsomes; type: ADME, Microsome
[8] = system: Trypanosoma brucei brucei; assay: Antitrypanosomal activity against Trypanosoma brucei brucei assessed as parasite growth inhibition; type: functional, organism-based

Structure (SMILES)	EC50 (HepG2) [µM]	EC50 (Raji) [µM]	solubility kinetic at 18 h [1] [µM]	EC50 (HEK293) [µM]	EC50 [2] [nM]	Papp [3] [×10⁻⁶ cm/s]	EC50 (BJ) [µM]	permeability [3] [×10⁻⁶ cm/s]	EC50 [4] [nM]	EC50 [5] [nM]	half-life [6] [min]	half-life [7] [min]	Kinetic_solubility ([1]; buffer, pH 7.4, 18 h, BLD = below limit of detection)	EC50 [8] [nM]
C=CC(=O)Nc1cccc(-c2nc3ccccc3s2)c1	> 25	> 25	0.18 (≈ 0.0505 µg/mL)	> 25	> 33000	797	> 25	–	–	–	–	–	–	–
CN(C)CCC(=O)Nc1cccc(-c2nc3ccccc3s2)c1	21	> 25	56 (≈ 18.2 µg/mL)	> 25	> 33000	–	> 25	2080	–	–	–	–	–	–
CC(Cl)C(=O)Nc1cccc(-c2nc3ccccc3s2)c1 (stereo not drawn)	> 25	> 25	0.83 (≈ 0.263 µg/mL)	> 25	1200	769	> 25	–	–	–	–	–	–	–
O=C(O)/C=C/C(=O)Nc1cccc(-c2nc3ccccc3s2)c1	> 25	> 25	56 (≈ 18.2 µg/mL)	> 25	> 33000	4	> 25	–	–	–	–	–	–	–
C=C(C)C(=O)Nc1cccc(-c2nc3ccccc3s2)c1	> 25	> 25	0.42 (≈ 0.124 µg/mL)	> 25	> 33000	987	> 25	–	–	–	–	–	–	–
O=C(Nc1cccc(-c2nc3ccccc3s2)c1)c1cnccc1Cl	> 25	12	0.32 (≈ 0.117 µg/mL)	> 25	300	732	> 25	–	62	61	–	–	–	–
O=C(Nc1cccc(-c2nc3ccccc3s2)c1)c1ccnc(Cl)c1	> 25	> 25	0.74 (≈ 0.271 µg/mL)	> 25	20000	478	> 25	–	–	–	–	–	–	–
COc1ccc(-c2nc3ccccc3o2)cc1NC(=O)c1cnccc1Cl	> 25	> 25	1.68 (≈ 0.638 µg/mL)	> 25	200	391	> 25	–	–	–	–	–	–	–
O=C(Nc1cccc(-c2nc3ccccc3s2)c1)c1cnc(Cl)s1	> 25	> 25	0.94 (≈ 0.35 µg/mL)	> 25	18000	133	> 25	–	–	–	–	–	–	–
Cc1ccc(-c2nc3ccccc3s2)cc1NC(=O)c1cnccc1Cl	> 25	> 25	0.14 (≈ 0.0532 µg/mL)	> 25	58	791	> 25	–	55	58	222	34.8	–	–
O=C(CCl)Nc1cccc(-c2nc3ccccc3s2)c1	16	1.7	1 (≈ 0.303 µg/mL)	10	120	660	8.5	–	–	–	–	–	–	–
COc1ccc(-c2nc3ccccc3s2)cc1NC(=O)c1cnccc1Cl	> 25	13	0.34 (≈ 0.135 µg/mL)	> 25	120	121	> 25	–	–	–	–	–	–	–
O=C(Nc1cc(-c2nc3ccccc3o2)ccc1F)c1cnccc1Cl	> 25	> 25	0.13 (≈ 0.0478 µg/mL)	> 25	440	258	> 25	–	–	–	–	–	–	–
O=C(Nc1ccc(Cl)cc1)c1cc([N+](=O)[O-])ccc1Cl	> 25	> 25	3 (≈ 0.933 µg/mL)	> 25	920	536	> 25	–	–	–	–	–	–	–
O=C(Nc1ccc(F)c(-c2nc3ccccc3o2)c1)c1cnccc1Cl	> 25	> 25	0.67 (≈ 0.246 µg/mL)	> 25	120	305	> 25	–	50	120	–	–	–	–
O=C(Nc1cccc(-c2nc3ccccc3s2)c1)c1ccc(Cl)nc1Cl	> 25	> 25	0.35 (≈ 0.14 µg/mL)	> 25	11000	104	> 25	–	–	–	–	–	–	–
O=C(Nc1cc(-c2nc3ccccc3s2)ccc1F)c1cnccc1Cl	> 25	> 25	0.18 (≈ 0.0691 µg/mL)	> 25	180	306	> 25	–	–	–	–	–	–	–
O=C(Nc1ccc(F)c(-c2nc3ccccc3s2)c1)c1cnccc1Cl	> 25	> 25	0.08 (≈ 0.0307 µg/mL)	> 25	120	21	> 25	–	18	38	> 240	> 240	–	–
C/C=C/C(=O)Nc1cccc(-c2nc3ccccc3s2)c1	> 25	> 25	0.11 (≈ 0.0324 µg/mL)	> 25	> 33000	–	> 25	1640	–	–	–	–	–	–
CC(C)(CCl)C(=O)Nc1cccc(-c2nc3ccccc3s2)c1	> 25	> 25	–	> 25	> 33000	891	> 25	–	–	–	–	–	BLD	–
Cc1ccc(-c2nc3ccccc3s2)cc1NC(=O)c1cc([N+](=O)[O-])c(N2CCNCC2)cc1Cl	–	–	–	–	–	–	–	–	–	–	–	–	–	27
O=C(Nc1cccc(-c2nc3ccccc3s2)c1)c1cc([N+](=O)[O-])cnc1Cl	> 25	8.4	0.45 (≈ 0.185 µg/mL)	> 25	13000	42	> 25	–	–	–	–	–	–	–
O=C(Nc1cccc(-c2nc3ccccc3s2)c1)c1cccnc1Cl	> 25	> 25	0.52 (≈ 0.19 µg/mL)	> 25	25000	677	> 25	–	–	–	–	–	–	–
Cc1ccc(-c2nc3ccccc3o2)cc1NC(=O)c1cnccc1Cl	> 25	> 25	0.51 (≈ 0.186 µg/mL)	> 25	180	646	> 25	–	120	170	–	–	–	–
O=C(Nc1cccc(-c2nc3ccccc3s2)c1)c1ccncc1Cl	> 25	> 25	0.32 (≈ 0.117 µg/mL)	> 25	24000	563	> 25	–	–	–	–	–	–	–
